What was measured:
[1] = HPLC stability determination of final drug product; format: physicochemical; conditions: ambient temperature, shielded container
Method in brief: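 Final product was formulated at 44–463 MBq/mL in USP ethanol (1 mL)/0.5 mg ascorbic acid in 0.9 % sodium chloride, sterile filtered and sealed in a glass vial. It was held at ambient temperature in a shielded container and checked by HPLC after end-of-synthesis. Release QC covered HPLC radiochemical purity (≥90 %), pH 4.5–7.5, endotoxin, GC residual solvents, sterility and filter integrity.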

healthy volunteers = experiment: first-in-human adverse event monitoring in healthy volunteers; format: in vivo
Method in brief: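 Participants were aged 56–75 (four male, four female). Tracer was given as an i.v. bolus (1–2 min) via a cephalic-vein catheter, supine, before 94 min of PET-MR over three sessions ending at 214 min. Adverse events were watched for continuously during scans, breaks and afterwards. Vital signs and ECG were taken ~60 min post-imaging, then physician/nurse review before discharge and off-site follow-up at 24–48 h. Later events were self-reported.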

[2] = organ radiation dose estimates, both OLINDA software versions; format: in vivo, human
Method in brief: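 Per-participant organ doses from OLINDA 1.1 (ICRP-60) and 2.0 (ICRP-103) were pooled by sex as mean ± SD (n = 4 per sex), in mGy/MBq; effective dose in mSv/MBq. Males and females were compared at p < 0.05. Kidney dose per MBq was related to injected activity and benchmarked against FDA 21CFR361 single-study limits (30 mSv whole body; 50 mGy other organs).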

[3] = range of sex means from both software versions

## COC(=O)[C@@H](N)CC(=O)Nc1ccc2c(c1)Cc1cc([18F])ccc1-2 [[^18F]RP-115, methyl N^4-(7-[^18F]fluoro-9H-fluoren-2-yl)asparaginate]
[1]
  expiration time after end-of-synthesis (EOS): 4 h
Healthy volunteers; 70.3–355 MBq i.v. bolus, n=8, ≤48 h and up to 1 year
  adverse events / pharmacological effects: no adverse events (AE) or clinically detectable pharmacological effects
Healthy volunteers; 70.3–355 MBq i.v., n=8, PET-MR scanning protocol
  tolerability: well tolerated
[2]; 0.237 mGy/MBq × 211 MBq = 50 mGy
  kidney dose per injected activity used for the limit: 0.237 mGy/MBq
[2]; Males 1–2 and Female 2, 289–355 MBq given
  renal estimated radiation dose: > 50 mSv
[2]; Males 1–2 and Female 4
  ratio of estimated kidney dose to radioactivity given: > 0.21 mGy/MBq
[2]; highest mean absorbed dose, primary route of elimination
  critical organ: kidneys
[2]; organs other than kidneys, liver, small intestine
  estimated absorbed doses, remaining organs and tissues and Effective dose: < 0.035 mGy/MBq
[2]; [3]
  kidneys mean absorbed estimated radiation dose: 0.142 to 0.214 mGy/MBq
  liver mean absorbed dose: 0.0392 to 0.0449 mGy/MBq
